The structures appear in SMILES notation. Values after ≈ are worked out from the molar mass of the structure shown. Active and inactive are the calls of the source. The calls are words filed in the database; no cut-off is given here.

The nature of series [1]: Aqueous solubility after 15 mins by shake flask method. Format: physicochemical. As to conditions: water.
Series [2] is described as follows: Octanol-water partition coefficient, log P at pH 7.4 by HPLC. Format: physicochemical. The essentials:
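Shake-flask method. About 5 mg of compound was shaken in 1 mL n-octanol and filtered, then an equal volume of phosphate buffer pH 7.4 was added. The mixture was inverted up to 200 times over 5 min and left 30 min for the phases to separate. Both phases were analysed by HPLC. Mean of three experiments, SEM reported.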

Series [3] can be described thus: Chemical stability assessed as half life in hydrochloric acid buffer at pH 1.3. Format: physicochemical. A digest of the protocol:
(§1)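 Prodrug hydrolysis was followed at 37 ± 0.5 °C. Line 3 used 0.02 M HCl buffer pH 1.3 (nonenzymatic simulated gastric fluid); line 4 used 0.02 M phosphate buffer pH 7.4. Each buffer contained 20% acetonitrile, and the reaction was started with 10^-4 M acetonitrile stock. Aliquots were analysed by HPLC. Kobs came from the slope of log(% residual prodrug) versus time; triplicate runs, mean ± SEM.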

The nature of series [4]: Chemical stability assessed as half life in phosphate buffer at pH 7.4. Format: physicochemical. A digest of the protocol:
as §1

Series [5] in a line: Metabolic stability in 80% rat plasma assessed as half life at pH 7.4. In kind it is ADME, cell-free. A digest of the protocol:
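Plasma was prepared from citrated blood (0.3% citric acid) of rats or humans by centrifugation at 3000 g and diluted to 80% with 0.02 M phosphate buffer pH 7.4. Drug from a 1 mg/mL acetonitrile stock was incubated at 37 °C with shaking. Timed aliquots were deproteinized with 0.01 M HCl in methanol, centrifuged and analysed by HPLC. First-order plots gave t1/2; triplicate, mean ± SEM.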

For series [6], the system named is Radical scavenging activity. Nature of the series: Antioxidant activity assessed as DPPH radical scavenging activity. Format: functional. The essentials:
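DPPH-HPLC method. Fresh 500 μM DPPH in methanol was mixed 1:1 by volume with antioxidant solutions made at 600, 300, 100 and 50 μM in methanol (DPPH final 250 μM). Residual DPPH was separated by reversed-phase C18 HPLC using a pH 3.0 phosphate/octanesulfonate/EDTA mobile phase with 6% acetonitrile. Vitamin E, caffeic acid and L-DOPA were run as references.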
For orientation: Loss of DPPH colour is used to gauge radical scavenging.

The species named for series [7] is Homo sapiens. Description: Metabolic stability in 80% human plasma assessed as half life at pH 7.4.

`COC(=O)CN1C(=O)[C@H](Cc2ccc(O)c(O)c2)NC1(C)C`: the solubility (thermodynamic) (as a rule, solubility found after equilibrating the solid with the medium) at 0.25 h in series [1] turned out to be 3990 µg/mL (≈ 12.9 mM). The logD (in general, the decadic logarithm of the distribution of all forms, ionised or not, between an organic phase and buffer at a given pH) in series [2] worked out at 0.101. Further, the half-life (in general, the time in which the quantity being followed falls by half) in series [3] stood at 189 h; in series [4] it was 4.2 h; in series [5], 1.17 h; in series [7], 0.714 h. The result in series [6] was Active.

As for `CCC1(CC)N[C@@H](Cc2ccc(O)c(O)c2)C(=O)N1CC(=O)OC`, in series [1], the thermodynamic solubility at 0.25 h worked out at 260 µg/mL (≈ 0.773 mM). In series [2], this compound showed a logD of 0.94. The half-life in series [3] is 64.3 h; in series [4] it was 4.75 h; in series [5] it was 1.89 h; in series [7], 0.793 h. Moreover, the result in series [6] was Active.

Compound `N[C@@H](Cc1ccc(O)c(O)c1)C(=O)O` [LEVODOPA] came in with a thermodynamic solubility at 0.25 h in series [1] of 3600 µg/mL (≈ 18.3 mM). Besides, the logP (in general, a log measure of how a compound divides between an organic and an aqueous phase) in series [2] is -2.38.

Turning to `COC(=O)CN1C(=O)[C@H](Cc2ccc(OC(C)=O)c(OC(C)=O)c2)NC1(C)C`, the thermodynamic solubility at 0.25 h in series [1] was determined as 26000 µg/mL (≈ 66.4 mM). The same compound displayed a logD in series [2] of 0.042. The half-life in series [3] came out at 71.2 h; in series [4], 11.6 h; in series [5], 0.065 h; in series [7], 0.392 h. In series [6], the outcome was inactive.

These data come from ChEMBL document CHEMBL1157590, “Design, synthesis, and preliminary pharmacological evaluation of new imidazolinones as L-DOPA prodrugs” (Bioorg Med Chem, 2010).
